Measurements reported in ChEMBL document CHEMBL3390837, “Bridged tetrahydroisoquinolines as selective NADPH oxidase 2 (Nox2) inhibitors” (Medchemcomm, 2013).
pIC50: −log10 of the molar value.

What was measured:
NADPH oxidase 2 [1] = biological target: T1, NADPH oxidase 2 (Homo sapiens, UniProt P04839); assay: Inhibition of full length human NOX2 transfected in COS 22 cells assessed as inhibition of Phorbol 12-myristate 13-acetate-stimulated ROS generation by chemiluminescence assay; assay type: cell-based; settings: for pIC50: read-out: IC50
T1 sequence (P04839 whole entry): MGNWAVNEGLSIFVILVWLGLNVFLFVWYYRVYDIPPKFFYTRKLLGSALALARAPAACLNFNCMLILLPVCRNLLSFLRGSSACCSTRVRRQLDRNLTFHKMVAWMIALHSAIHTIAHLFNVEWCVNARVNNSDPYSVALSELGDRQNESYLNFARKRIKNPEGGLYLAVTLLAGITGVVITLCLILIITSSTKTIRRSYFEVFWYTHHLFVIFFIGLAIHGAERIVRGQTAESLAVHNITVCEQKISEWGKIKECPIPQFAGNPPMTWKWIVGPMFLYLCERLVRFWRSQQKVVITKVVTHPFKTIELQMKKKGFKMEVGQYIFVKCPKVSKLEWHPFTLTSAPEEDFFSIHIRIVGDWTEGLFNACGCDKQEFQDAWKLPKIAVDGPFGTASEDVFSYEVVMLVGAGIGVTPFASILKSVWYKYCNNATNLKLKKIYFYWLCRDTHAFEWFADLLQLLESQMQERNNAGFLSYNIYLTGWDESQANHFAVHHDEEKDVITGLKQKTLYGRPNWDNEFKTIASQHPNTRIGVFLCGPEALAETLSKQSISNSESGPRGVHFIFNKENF
In short: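 COS-Nox2 (COS-7 stably expressing human p22phox, Nox2, p47phox, p67phox) plated in OPTIMEM at 2.5 x 10³ cells/well; 10 min at 37 °C in PBS with L-012, then stimulated with 5 µM PMA; luminescence followed over time; superoxide specificity checked with SOD 150 U/mL. IC50 by three-parameter non-linear fit, Hill slope 1, top/bottom fixed 100/0.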

[2] = biological target: Xanthine dehydrogenase/oxidase (Bos taurus, UniProt P80457); assay: Inhibition of bovine milk xanthine oxidase assessed as hypoxanthine-stimulated ROS generation by measuring H2O2 production at 25 to 50 uM by fluorescence assay; settings: cattle
Chain of Xanthine dehydrogenase/oxidase (P80457 whole entry): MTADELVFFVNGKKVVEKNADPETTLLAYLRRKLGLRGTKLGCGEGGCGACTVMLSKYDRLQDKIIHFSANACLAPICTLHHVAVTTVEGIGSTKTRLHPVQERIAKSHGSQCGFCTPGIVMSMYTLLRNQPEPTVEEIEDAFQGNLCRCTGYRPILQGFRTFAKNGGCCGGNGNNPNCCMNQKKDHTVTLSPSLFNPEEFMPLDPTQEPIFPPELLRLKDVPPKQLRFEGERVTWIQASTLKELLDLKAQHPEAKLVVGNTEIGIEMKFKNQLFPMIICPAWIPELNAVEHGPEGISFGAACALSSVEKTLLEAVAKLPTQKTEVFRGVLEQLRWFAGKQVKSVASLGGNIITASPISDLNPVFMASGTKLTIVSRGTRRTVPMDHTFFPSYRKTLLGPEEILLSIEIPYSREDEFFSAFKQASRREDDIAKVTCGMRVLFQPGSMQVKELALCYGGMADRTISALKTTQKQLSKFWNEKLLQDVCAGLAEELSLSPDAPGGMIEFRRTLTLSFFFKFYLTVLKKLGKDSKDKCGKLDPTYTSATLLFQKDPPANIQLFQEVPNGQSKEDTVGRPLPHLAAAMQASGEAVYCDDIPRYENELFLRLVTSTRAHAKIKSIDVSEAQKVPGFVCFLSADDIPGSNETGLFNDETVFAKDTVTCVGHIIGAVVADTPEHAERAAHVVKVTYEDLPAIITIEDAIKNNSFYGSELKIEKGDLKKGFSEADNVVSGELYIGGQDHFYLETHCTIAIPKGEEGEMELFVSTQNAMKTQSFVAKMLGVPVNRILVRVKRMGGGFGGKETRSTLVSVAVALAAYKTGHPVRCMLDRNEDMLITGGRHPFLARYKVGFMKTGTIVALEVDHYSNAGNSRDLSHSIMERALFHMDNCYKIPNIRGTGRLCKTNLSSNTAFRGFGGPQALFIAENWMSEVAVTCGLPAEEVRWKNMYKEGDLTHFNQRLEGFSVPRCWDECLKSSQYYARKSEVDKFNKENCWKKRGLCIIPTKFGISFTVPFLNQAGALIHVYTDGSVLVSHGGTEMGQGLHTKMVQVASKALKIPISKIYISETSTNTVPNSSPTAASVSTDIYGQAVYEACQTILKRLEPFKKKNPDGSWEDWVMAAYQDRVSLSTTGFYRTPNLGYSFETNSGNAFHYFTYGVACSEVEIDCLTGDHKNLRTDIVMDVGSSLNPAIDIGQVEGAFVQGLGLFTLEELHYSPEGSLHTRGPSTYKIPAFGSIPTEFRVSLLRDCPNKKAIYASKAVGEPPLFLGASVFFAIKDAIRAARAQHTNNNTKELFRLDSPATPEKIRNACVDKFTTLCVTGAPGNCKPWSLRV

NADPH oxidase 2 [3] = biological target: T1, NADPH oxidase 2; assay: Inhibition of full length human NOX2 transfected in COS 22 cells assessed as inhibition of Phorbol 12-myristate 13-acetate-stimulated ROS generation by measuring H2O2 production by fluorescence assay in presence of superoxide dismutase; assay type: cell-based; settings: for pIC50: read-out: IC50
In short: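 Intact COS-Nox2 cells in Hepes pH 7.4 buffer with 0.1 mM Amplex Red, 0.32 U/ml HRP and 150 U/mL SOD, drug 15 min at 37 °C; started with 5 µM PMA; fluorescence monitored 1 h at 37 °C; rate as RFU/min minus unstimulated cells; % of vehicle control.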

NADPH oxidase 1 = biological target: T2, NADPH oxidase 1 (Homo sapiens, UniProt Q9Y5S8); assay: Inhibition of full length human NOX1 transfected in COS 22 cells assessed as inhibition of constitutive ROS generation by chemiluminescence assay; settings: for pIC50: read-out: IC50
T2 sequence (Q9Y5S8 whole entry): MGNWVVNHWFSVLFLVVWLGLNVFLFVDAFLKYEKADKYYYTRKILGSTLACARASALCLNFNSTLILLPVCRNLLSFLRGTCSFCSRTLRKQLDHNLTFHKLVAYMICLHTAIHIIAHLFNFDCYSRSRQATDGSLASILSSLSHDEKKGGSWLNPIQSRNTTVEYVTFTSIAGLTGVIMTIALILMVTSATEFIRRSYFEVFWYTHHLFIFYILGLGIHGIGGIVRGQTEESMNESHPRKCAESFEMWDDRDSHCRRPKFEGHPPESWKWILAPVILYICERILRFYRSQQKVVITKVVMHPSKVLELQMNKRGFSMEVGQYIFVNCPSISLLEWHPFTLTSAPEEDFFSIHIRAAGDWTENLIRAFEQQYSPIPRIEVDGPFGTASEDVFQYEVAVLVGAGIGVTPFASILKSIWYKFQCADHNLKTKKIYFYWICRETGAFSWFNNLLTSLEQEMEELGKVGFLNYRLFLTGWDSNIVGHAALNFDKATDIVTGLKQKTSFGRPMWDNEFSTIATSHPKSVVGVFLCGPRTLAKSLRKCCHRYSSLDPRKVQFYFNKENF

NADPH oxidase 4 = biological target: T3, NADPH oxidase 4 (Homo sapiens, UniProt Q9NPH5); assay: Inhibition of full length human NOX4 transfected in COS 22 cells assessed as inhibition of ROS generation by measuring H2O2 production by fluorescence assay; settings: for IC50: cos 22; for pIC50: read-out: IC50
T3 sequence (Q9NPH5 whole entry): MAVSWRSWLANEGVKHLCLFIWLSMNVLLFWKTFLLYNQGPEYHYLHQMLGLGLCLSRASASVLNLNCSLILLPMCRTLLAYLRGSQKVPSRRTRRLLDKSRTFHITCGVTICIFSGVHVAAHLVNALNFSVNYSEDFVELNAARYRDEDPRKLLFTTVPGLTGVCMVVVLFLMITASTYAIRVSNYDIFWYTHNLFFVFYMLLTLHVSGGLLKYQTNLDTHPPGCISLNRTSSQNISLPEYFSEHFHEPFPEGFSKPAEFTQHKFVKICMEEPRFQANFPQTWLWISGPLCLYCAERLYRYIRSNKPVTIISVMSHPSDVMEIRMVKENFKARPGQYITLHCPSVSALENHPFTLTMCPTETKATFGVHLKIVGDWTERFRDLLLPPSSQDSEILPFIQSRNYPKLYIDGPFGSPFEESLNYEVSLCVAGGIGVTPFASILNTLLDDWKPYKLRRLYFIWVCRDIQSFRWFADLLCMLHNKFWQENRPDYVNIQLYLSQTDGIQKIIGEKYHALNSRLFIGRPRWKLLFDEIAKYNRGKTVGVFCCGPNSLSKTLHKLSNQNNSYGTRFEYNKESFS

NADPH oxidase 5 = biological target: T4, NADPH oxidase 5 (Homo sapiens, UniProt Q96PH1); assay: Inhibition of full length human NOX5 transfected in HEK cells assessed as inhibition of ionomycin-stimulated ROS generation by chemiluminescence assay; assay type: cell-based, HEK293
T4 sequence (Q96PH1 whole entry): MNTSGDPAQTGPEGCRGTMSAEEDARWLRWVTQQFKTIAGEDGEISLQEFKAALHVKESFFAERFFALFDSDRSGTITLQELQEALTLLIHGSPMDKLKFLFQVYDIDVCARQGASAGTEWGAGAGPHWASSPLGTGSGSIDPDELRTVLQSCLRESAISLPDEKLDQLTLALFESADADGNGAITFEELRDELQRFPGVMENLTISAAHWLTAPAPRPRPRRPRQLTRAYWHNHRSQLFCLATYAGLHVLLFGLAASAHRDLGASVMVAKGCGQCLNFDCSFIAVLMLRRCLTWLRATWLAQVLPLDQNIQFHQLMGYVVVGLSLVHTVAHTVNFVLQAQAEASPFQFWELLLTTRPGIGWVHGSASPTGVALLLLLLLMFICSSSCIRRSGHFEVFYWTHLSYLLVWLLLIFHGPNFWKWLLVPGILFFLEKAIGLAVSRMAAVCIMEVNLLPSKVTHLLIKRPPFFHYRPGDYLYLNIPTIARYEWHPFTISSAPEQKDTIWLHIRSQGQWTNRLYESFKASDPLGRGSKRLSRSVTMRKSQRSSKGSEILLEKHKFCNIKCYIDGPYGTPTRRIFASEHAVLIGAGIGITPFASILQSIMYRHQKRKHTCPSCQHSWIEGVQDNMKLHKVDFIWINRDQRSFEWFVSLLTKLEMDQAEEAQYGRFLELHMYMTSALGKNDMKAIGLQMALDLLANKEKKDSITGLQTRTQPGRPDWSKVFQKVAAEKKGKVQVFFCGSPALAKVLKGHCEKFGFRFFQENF
In short: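 HEK-Nox5 cells at 5 × 10⁴ cells/well in OPTIMEM, 10 min at 37 °C in PBS with L-012, then stimulated with 1 µM PMA/0.1 µM ionomycin; luminescence over time; SOD 150 U/mL used to confirm superoxide specificity. IC50 by three-parameter fit, Hill slope 1, top/bottom fixed 100/0.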

[4] = Cytotoxicity against african green monkey COS7 cells expressing human p22phox assessed as cell viability at 25 to 50 uM after 15 mins by luminogenic assay; assay type: cell-based; settings: chlorocebus aethiops, cos-7, 0.25 h
In short: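 COS-22 cells plated at 2.5 x 10³ cells/well in OPTIMEM, exposed 15 min to compounds at various concentrations; dead-cell protease release read with luminogenic AAF peptide substrate, signal before and after digitonin used to derive % dead; reported as % live cells (100 − % dead) per well.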

SMILES | pIC50 (NADPH oxidase 2 [1]) | inhibition (INH) [2] | pIC50 (NADPH oxidase 2 [3]) | pIC50 (NADPH oxidase 1) | IC50 (NADPH oxidase 4) | pIC50 (NADPH oxidase 5) | pIC50 (NADPH oxidase 4) | IC50 (NADPH oxidase 1; cos 22) | Activity [4] | IC50 (NADPH oxidase 2 [1]; cos 22) | IC50 (NADPH oxidase 2 [3]; cos 22)
C=C(C)C[C@H]1[C@H]2c3c(Br)cccc3[C@H](CC2(C)C)N1Cc1ccnc2ccccc12 (racemic) | < 4.00 | Not Active | < 4.00 | < 4.00 | Not Active | < 4.00 | – | – | – | – | –
C=C(C)C[C@H]1[C@H]2c3c(Br)cccc3[C@H](CC2(C)C)N1Cc1cccc(F)c1 (racemic) | 4.17 | Not Active | 4.29 | < 4.00 | – | 4.10 | < 4.00 | – | – | – | –
C=C(C)C[C@H]1[C@H]2c3c(Br)cccc3[C@H](CC2(C)C)N1Cc1ccc2c(c1)OCO2 (racemic) | 4.06 | Not Active | 4.40 | < 4.00 | – | < 4.00 | < 4.00 | – | – | – | –
C=C(C)C[C@@H]1N[C@H]2CC(C)(C)[C@@H]1c1ccccc12 (racemic) | < 4.00 | Not Active | < 4.00 | < 4.00 | Not Active | < 4.00 | – | – | – | – | –
C=C(C)C[C@H]1[C@H]2c3c(-c4ccc(Cl)c(Cl)c4)cccc3[C@H](CC2(C)C)N1Cc1ccc2c(c1)OCO2 (racemic) | < 4.00 | Not Active | < 4.00 | < 4.00 | Not Active | < 4.00 | – | – | – | – | –
C=C(C)C[C@H]1[C@H]2c3c(Br)cccc3[C@H](CC2(C)C)N1S(C)(=O)=O (racemic) | < 4.00 | Not Active | 4.57 | – | – | < 4.00 | < 4.00 | Not Active | – | – | –
C=C(C)C[C@H]1[C@H]2c3c(Br)cccc3[C@H](CC2(C)C)N1S(=O)(=O)c1ccc(F)cc1 (racemic) | < 4.00 | Not Active | < 4.00 | < 4.00 | Not Active | < 4.00 | – | – | – | – | –
C=C(C)C[C@H]1[C@H]2c3c(Br)cccc3[C@H](CC2(C)C)N1Cc1c[nH]c2ccccc12 (racemic) | < 4.00 | Not Active | < 4.00 | < 4.00 | Not Active | < 4.00 | – | – | – | – | –
C=C(C)C[C@H]1[C@H]2c3c(Br)cccc3[C@H](CC2(C)C)N1Cc1cccs1 (racemic) | 4.42 | Not Active | 4.49 | < 4.00 | Not Active | < 4.00 | – | – | – | – | –
C=C(C)C[C@@H]1N[C@H]2CC(C)(C)[C@@H]1c1c(-c3ccc(Cl)c(Cl)c3)cccc12 (racemic) | 5.05 | Not Active | 4.19 | < 4.00 | – | 4.85 | < 4.00 | – | – | – | –
CC(C)C[C@@H]1N[C@H]2CC(C)(C)[C@@H]1c1c(Br)cccc12 (racemic) | 4.51 | Not Active | 4.11 | 4.49 | – | 4.74 | < 4.00 | – | Non-toxic | – | –
C=C(C)C[C@H]1[C@H]2c3c(-c4ccc(Cl)c(Cl)c4)cccc3[C@H](CC2(C)C)N1CCCCC (racemic) | < 4.00 | Not Active | 4.10 | < 4.00 | – | < 4.00 | < 4.00 | – | – | – | –
C=C(C)C[C@H]1[C@H]2c3c(Br)cccc3[C@H](CC2(C)C)N1Cc1cc(C)on1 (racemic) | 4.32 | Not Active | 4.92 | < 4.00 | – | 4.51 | < 4.00 | – | – | – | –
[Cl-].c1ccc2c(c1)[I+]c1ccccc1-2 [DIPHENYLENEIODONIUM CHLORIDE] | – | Not Active | – | – | – | – | – | – | – | – | –
C=C(C)C[C@H]1[C@H]2c3c(Br)cccc3[C@H](CC2(C)C)N1CCCCC (racemic) | 4.70 | Not Active | 4.70 | < 4.00 | – | < 4.00 | < 4.00 | – | – | – | –
C=C(C)C[C@@H]1N[C@H]2CC(C)(C)[C@@H]1c1c(-c3cccnc3)cccc12 (racemic) | – | Not Active | – | – | – | – | – | – | – | Not Active | Not Active
C=C(C)C[C@H]1[C@H]2c3ccccc3[C@H](CC2(C)C)N1Cc1cccc(F)c1 (racemic) | 4.17 | Not Active | 4.52 | < 4.00 | – | 4.30 | < 4.00 | – | – | – | –
